Species on record: Cavia porcellus
Test: Dose required to convert acetylstrophanthidin-induced arrhythmia in guinea pig right atria to normal sinus rhythm (number of tissues converted to NSR/number of tissues tested=8/8)
Type: functional
Conditions: not given

SMILES	ED
O=C(Cc1cccc(CN2CCCC2)c1)OCC1COc2ccccc2O1 (configuration not stated)	6.9 µg/mL

Species on record: Cavia porcellus
Test: Dose required to convert acetylstrophanthidin-induced arrhythmia in guinea pig right atria to normal sinus rhythm (number of tissues converted to NSR/number of tissues tested=1/4)
Type: functional
Conditions: not given

SMILES	ED
O=C(Cc1cc(CN2CCCC2)c(O)c(CN2CCCC2)c1)OCC1CCCO1 (configuration not stated)	40 µg/mL

Species on record: Cavia porcellus
Test: Dose required to convert acetylstrophanthidin-induced arrhythmia in guinea pig right atria to normal sinus rhythm (number of tissues converted to NSR/number of tissues tested=5/5)
Type: functional
Conditions: not given

SMILES	ED
O=C(Cc1cc(CN2CCCC2)c(O)c(CN2CCCC2)c1)OCc1ccco1	29.4 µg/mL
O=C(Cc1cc(CN2CCCC2)c(O)c(CN2CCCC2)c1)OCC1COc2ccccc2O1 (configuration not stated)	7.3 µg/mL

Species on record: Cavia porcellus
Test: Dose required to convert acetylstrophanthidin-induced arrhythmia in guinea pig right atria to normal sinus rhythm (number of tissues converted to NSR/number of tissues tested=1/3)
Type: functional
Conditions: not given

SMILES	ED
O=C(Cc1cc(CN2CCCC2)c(O)c(CN2CCCC2)c1)OCC1CCCCO1 (configuration not stated)	20 µg/mL

Species on record: Cavia porcellus
Test: Dose required to convert acetylstrophanthidin-induced arrhythmia in guinea pig right atria to normal sinus rhythm (number of tissues converted to NSR/number of tissues tested=2/4)
Type: functional
Conditions: not given

SMILES	ED
O=C(Cc1cc(CN2CCCC2)c(O)c(CN2CCCC2)c1)OCC1CCc2ccccc2C1 (configuration not stated)	6 µg/mL

Species on record: Cavia porcellus
Test: Dose required to convert acetylstrophanthidin-induced arrhythmia in guinea pig right atria to normal sinus rhythm (number of tissues converted to NSR/number of tissues tested=6/6)
Type: functional
Conditions: not given

SMILES	ED
O=C(Cc1cc(CN2CCCC2)c(O)c(CN2CCCC2)c1)OCc1ccoc1	27.5 µg/mL

Species on record: Cavia porcellus
Test: Dose required to convert acetylstrophanthidin-induced arrhythmia in guinea pig right atria to normal sinus rhythm (number of tissues converted to NSR/number of tissues tested=3/5)
Type: functional
Conditions: not given

SMILES	ED
O=C(Cc1cc(CN2CCCC2)c(O)c(CN2CCCC2)c1)OCCN1C(=O)c2ccccc2C1=O	23.3 µg/mL

Species on record: Cavia porcellus
Test: Dose required to convert acetylstrophanthidin-induced arrhythmia in guinea pig right atria to normal sinus rhythm (number of tissues converted to NSR/number of tissues tested=4/4)
Type: functional
Conditions: not given

SMILES	ED
O=C(Cc1cc(CN2CCCC2)c(O)c(CN2CCCC2)c1)OCc1ccc([N+](=O)[O-])cc1	5.2 µg/mL
O=C(Cc1cc(CN2CCCC2)c(O)c(CN2CCCC2)c1)OCCOc1ccccc1	16.2 µg/mL
CN1CCN(Cc2cc(CC(=O)OCC3COc4ccccc4O3)ccc2O)CC1 (configuration not stated)	2.5 µg/mL
O=C(Cc1ccc(O)c(CN2CCN(CC(=O)N3CCCC3)CC2)c1)OCC1COc2ccccc2O1 (configuration not stated)	22.5 µg/mL
O=C(Cc1ccc(O)c(CN2CCCC2)c1)OCC1COc2ccccc2O1 (configuration not stated)	1.2 µg/mL
O=C(Cc1cc(CN2CCCC2)c(O)c(CN2CCCC2)c1)OCCc1ccccc1	2.8 µg/mL
O=C(Cc1ccc(CN2CCCC2)cc1)OCC1COc2ccccc2O1 (configuration not stated)	10 µg/mL
O=C(Cc1cc(CN2CCCC2)c(O)c(CN2CCCC2)c1)OCCc1ccsc1	6.2 µg/mL
O=C(Cc1cc(CN2CCCC2)c(O)c(CN2CCCC2)c1)OCCc1cccs1	3 µg/mL
O=C(Cc1cc(CN2CCCC2)c(O)c(CN2CCCC2)c1)OCc1c(F)c(F)c(F)c(F)c1F	7.5 µg/mL
O=C(Cc1cc(CN2CCCC2)c(O)c(CN2CCCC2)c1)OCc1cccs1	5.5 µg/mL

Test system: not listed separately
Test: In vitro determination of human blood elimination half-life
Type: ADME
Conditions: whole blood

SMILES	half-life
O=C(Cc1cc(CN2CCCC2)c(O)c(CN2CCCC2)c1)OCC1CCCO1 (configuration not stated)	3.5 min
O=C(Cc1cc(CN2CCCC2)c(O)c(CN2CCCC2)c1)OCc1ccco1	2.5 min
O=C(Cc1cc(CN2CCCC2)c(O)c(CN2CCCC2)c1)OCc1ccc([N+](=O)[O-])cc1	6.2 min
O=C(Cc1cc(CN2CCCC2)c(O)c(CN2CCCC2)c1)OCc1ccoc1	10.1 min
O=C(Cc1cc(CN2CCCC2)c(O)c(CN2CCCC2)c1)OCC1CCCCO1 (configuration not stated)	3.3 min
O=C(Cc1cc(CN2CCCC2)c(O)c(CN2CCCC2)c1)OCCc1ccsc1	34.8 min
O=C(Cc1cc(CN2CCCC2)c(O)c(CN2CCCC2)c1)OCCc1cccs1	35.9 min
O=C(Cc1cc(CN2CCCC2)c(O)c(CN2CCCC2)c1)OCc1c(F)c(F)c(F)c(F)c1F	11 min
O=C(Cc1cc(CN2CCCC2)c(O)c(CN2CCCC2)c1)OCc1cccs1	3.5 min

Second part, the compound after the results:

half-life	SMILES
3.8 min	O=C(Cc1cc(CN2CCCC2)c(O)c(CN2CCCC2)c1)OCCN1C(=O)c2ccccc2C1=O
2.5 min	O=C(Cc1cc(CN2CCCC2)c(O)c(CN2CCCC2)c1)OCCOc1ccccc1
< 1 min	O=C(Cc1ccc(O)c(CN2CCN(CC(=O)N3CCCC3)CC2)c1)OCC1COc2ccccc2O1 (configuration not stated)
16.8 min	O=C(Cc1cc(CN2CCCC2)c(O)c(CN2CCCC2)c1)OCCc1ccccc1
< 1 min	O=C(Cc1ccc(O)c(CN2CCC(N3CCCCC3)CC2)c1)OCC1COc2ccccc2O1 (configuration not stated)
< 1 min	O=C(Cc1ccc(CN2CCCC2)cc1)OCC1COc2ccccc2O1 (configuration not stated)
7.1 min	O=C(Cc1cc(CN2CCCC2)c(O)c(CN2CCCC2)c1)OCC1COc2ccccc2O1 (configuration not stated)
2.3 min	O=C(Cc1cc(CN2CCCC2)c(O)c(CN2CCCC2)c1)OCC1CCc2ccccc2C1 (configuration not stated)
9.2 min	O=C(Cc1cc(CN2CCCC2)c(O)c(CN2CCCC2)c1)OCc1ccc2c(c1)OCO2
< 1 min	O=C(Cc1cccc(CN2CCCC2)c1)OCC1COc2ccccc2O1 (configuration not stated)

Test system: Canis familiaris
Test: In vivo determination of antiarrhythmic activity as the dose required for the production of 50% normal sinus beats in ouabain dog
Type: functional
Conditions: Canis lupus familiaris, Heart
Summary of the method: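 Dogs with ouabain-induced arrhythmia received the agent by intravenous infusion at 500 µg/kg/min. ED50 is the cumulative administered dose (mg/kg) at which 50% of beats were normal sinus beats; number of animals given.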

SMILES	ED50
O=C(Cc1cc(CN2CCCC2)c(O)c(CN2CCCC2)c1)OCC1COc2ccccc2O1 (configuration not stated)	4.8 mg/kg
O=C(Cc1cc(CN2CCCC2)c(O)c(CN2CCCC2)c1)OCc1cccs1	3.8 mg/kg
CCN(CC)CC(=O)Nc1c(C)cccc1C [LIDOCAINE]	8.8 mg/kg

Species on record: Cavia porcellus
Test: Dose required to convert acetylstrophanthidin-induced arrhythmia in guinea pig right atria to normal sinus rhythm (number of tissues converted to NSR/number of tissues tested=3/3)
Type: functional
Conditions: not given

SMILES	ED
O=C(Cc1ccc(O)c(CN2CCC(N3CCCCC3)CC2)c1)OCC1COc2ccccc2O1 (configuration not stated)	8.3 µg/mL
COc1ccc2c(COC(=O)Cc3cc(CN4CCCC4)c(O)c(CN4CCCC4)c3)cc(=O)oc2c1	11.7 µg/mL

Test system: not listed separately
Test: Distribution coefficient was determined
Type: physicochemical
Conditions: octanol/water
Summary of the method: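 Octanol and 0.1 M phosphate buffer at pH 7.4 were pre-saturated with each other by shaking for 16 h. About 5 mg of compound was dissolved in 10 mL buffer. A 5-mL portion was shaken with 5 mL octanol and centrifuged for 5 min. Absorbance of the aqueous phase at 280 nm was read before and after partitioning, diluted to 0.4–0.9. DC = (initial − final)/final, each × dilution factor; mean of two determinations.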

SMILES	DC
O=C(Cc1cc(CN2CCCC2)c(O)c(CN2CCCC2)c1)OCc1cccs1	0.73
CCN(CC)CC(=O)Nc1c(C)cccc1C [LIDOCAINE]	19.2

More lines, now with the values ahead:

DC	SMILES
24	CN1CCN(Cc2cc(CC(=O)OCC3COc4ccccc4O3)ccc2O)CC1 (configuration not stated)
7.1	O=C(Cc1ccc(O)c(CN2CCN(CC(=O)N3CCCC3)CC2)c1)OCC1COc2ccccc2O1 (configuration not stated)
36.3	O=C(Cc1ccc(O)c(CN2CCCC2)c1)OCC1COc2ccccc2O1 (configuration not stated)
9.6	O=C(Cc1ccc(O)c(CN2CCC(N3CCCCC3)CC2)c1)OCC1COc2ccccc2O1 (configuration not stated)
22.1	O=C(Cc1ccc(CN2CCCC2)cc1)OCC1COc2ccccc2O1 (configuration not stated)
2.62	O=C(Cc1cc(CN2CCCC2)c(O)c(CN2CCCC2)c1)OCC1COc2ccccc2O1 (configuration not stated)
39.5	O=C(Cc1cccc(CN2CCCC2)c1)OCC1COc2ccccc2O1 (configuration not stated)

Test system: not listed separately
Test: In vitro determination of human blood elimination half-life; not determined because more than 90% of the drug was metabolized in min
Type: ADME
Conditions: whole blood

half-life	SMILES
< 1 min	O=C(Cc1ccc(O)c(CN2CCCC2)c1)OCC1COc2ccccc2O1 (configuration not stated)

Test system: Canis familiaris
Test: In vivo determination of antiarrhythmic activity as the dose required for the production of 80% normal sinus beats in Harris dog
Type: functional
Conditions: Canis lupus familiaris, Heart
Summary of the method: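 Harris dog arrhythmia model with intravenous infusion at 150, 225 or 300 µg/kg/min depending on agent. Effective dose is the cumulative administered dose (mg/kg) giving 80% normal sinus beats; number of animals given.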

SMILES	ED50
O=C(Cc1cc(CN2CCCC2)c(O)c(CN2CCCC2)c1)OCC1COc2ccccc2O1 (configuration not stated)	14 mg/kg
O=C(Cc1cc(CN2CCCC2)c(O)c(CN2CCCC2)c1)OCc1cccs1	10.5 mg/kg
CCN(CC)CC(=O)Nc1c(C)cccc1C [LIDOCAINE]	37.5 mg/kg

Species on record: Cavia porcellus
Test: Dose required to convert acetylstrophanthidin-induced arrhythmia in guinea pig right atria to normal sinus rhythm (number of tissues converted to NSR/number of tissues tested=3/4)
Type: functional
Conditions: not given

SMILES	ED
O=C(Cc1cc(CN2CCCC2)c(O)c(CN2CCCC2)c1)OCc1ccc2c(c1)OCO2	10.7 µg/mL
